Each block holds one molecule with its values, some of them ahead of it.
Key:
Hepatocyte [1] = test: Drug metabolism in human hepatocytes assessed as ((4R,5R,7R,8R)-5-(2,4-dioxo-3,4-dihydropyrimidin-1(2H)-yl)-8-hydroxy-1,6-dioxaspiro[3.4]octan-7-yl)methyl dihydrogen phosphate formation in presence of CYP2C8 and CYP2C9 inhibitor montelukast by LC-MS/MS analysis; format: ADME, cell-based
Liver [2] = test: Tmax in rat liver assessed as 2'-deoxy-2'-spirooxetane uridine triphosphate at 50 mg/kg, po; format: ADME, organism-based; details: in vivo
How it was run: (§1)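 Single oral dose of 50 mg/kg formulated in 20% HP-β-cyclodextrin. Prodrug and its triphosphate were measured in plasma and liver (ng/mL or ng/g) over time, and Cmax, tmax, AUC, tlast and t1/2 were derived. For some analytes, data from two independent studies are reported.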

Liver [3] = test: AUC (0 to last) in mouse liver assessed as 2'-deoxy-2'-spirooxetane uridine triphosphate at 50 mg/kg, po; format: ADME, organism-based; details: in vivo
How it was run: (§2)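 Oral dose 50 mg/kg, formulated in 20% HP-β-cyclodextrin. Prodrug and triphosphate were measured in plasma and liver (ng/mL or ng/g). Parameters derived were Cmax, tmax, AUC0-last, AUC0-inf and t1/2. Some prodrug data come from two independent studies.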

Hepatocyte [4] = test: Drug metabolism in human hepatocytes assessed as ((4R,5R,7R,8R)-5-(2,4-dioxo-3,4-dihydropyrimidin-1(2H)-yl)-8-hydroxy-1,6-dioxaspiro[3.4]octan-7-yl)methyl dihydrogen phosphate formation in presence of pan-PDE inhibitor ibudilast by LC-MS/MS analysis; format: ADME, cell-based
Hepatitis C virus [5] = test: Antiviral activity against HCV genotype 1a infected in homozygous cDNA-uPA chimeric SCID mouse bearing humanized hepatocytes assessed as change in HCV RNA level in serum at 100 mg/kg, po bid administered through gavage for 7 days by RT-PCR method; format: functional, Hepacivirus hominis, subtype 1a, Hepatocyte
How it was run: (§3)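 Male chimeric SCID cDNA-uPA+/+ mice with human hepatocyte liver (≥70% replacement by blood human albumin) and serum HCV RNA >1.0×10^6 copies/mL the week before dosing. Oral gavage for 7 days in 20% HP-β-CD, 50-200 mg/kg QD or BID. Serum sampled pre-dose on days 1, 2, 3, 5 and 7. Real-time PCR; mean change in log10 copies/mL, day 7 vs day 1 pre-dose.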

Liver [6] = test: AUC (0 to last) in rat liver assessed as 2'-deoxy-2'-spirooxetane uridine triphosphate at 50 mg/kg, po; format: ADME, organism-based; details: in vivo; how it was run: as §2
[7] = Half life in dog plasma at 50 mg/kg, po; format: ADME, organism-based, Canis lupus familiaris
How it was run: (§4)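 Single oral dose of 50 mg/kg in 20% HP-β-cyclodextrin. Prodrug and triphosphate measured in plasma and liver over time (tlast 6–30 h). Half-life, Cmax, tmax and AUC0-last derived; liver/plasma ratio taken from AUC0-last. Prodrug data pooled from two independent studies.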

Hepatocyte [8] = test: Drug metabolism in human hepatocytes assessed as ((4R,5R,7R,8R)-5-(2,4-dioxo-3,4-dihydropyrimidin-1(2H)-yl)-8-hydroxy-1,6-dioxaspiro[3.4]octan-7-yl)methyl dihydrogen phosphate formation in presence of CYP3A4 inhibitor ketoconazole by LC-MS/MS analysis; format: ADME, cell-based
Hepatocyte [9] = test: Prodrug conversion in human hepatocytes assessed as 2'-deoxy-2'-spirooxetane uridine triphosphate formation in presence of PDE5 inhibitor sildenafil by LC-MS/MS analysis; format: ADME, cell-based
Liver [10] = test: Tlast in rat liver at 50 mg/kg, po; format: ADME, organism-based; details: in vivo; how it was run: as §1
Hepatocyte [11] = test: Drug metabolism in human hepatocytes assessed as ((4R,5R,7R,8R)-5-(2,4-dioxo-3,4-dihydropyrimidin-1(2H)-yl)-8-hydroxy-1,6-dioxaspiro[3.4]octan-7-yl)methyl dihydrogen phosphate formation in presence of pan-CYP inhibitor 1-ABT by LC-MS/MS analysis; format: ADME, cell-based
[12] = Cmax in rat plasma at 50 mg/kg, po; format: ADME, organism-based; design: dose 50 mg/kg, route oral
[13] = Half life in mouse plasma at 50 mg/kg, po; format: ADME, organism-based; how it was run: as §4
Hepatitis C virus [14] = test: Antiviral activity against HCV genotype 1a infected in homozygous cDNA-uPA chimeric SCID mouse bearing humanized hepatocytes assessed as change in HCV RNA level in serum at 50 mg/kg, po bid administered through gavage for 7 days by RT-PCR method; format: functional, Hepacivirus hominis, subtype 1a, Hepatocyte; how it was run: as §3
[15] = Tmax in rat plasma at 50 mg/kg, po; format: ADME, organism-based; how it was run: as §1
[16] = Ratio of AUC (0 to last) in dog liver to AUC (0 to last) in dog plasma; format: ADME, Canis lupus familiaris; how it was run: as §4
Hepatitis C virus [17] = test: Antiviral activity against HCV genotype 1a infected in homozygous cDNA-uPA chimeric SCID mouse bearing humanized hepatocytes assessed as change in HCV RNA level in serum at 200 mg/kg, po qd administered through gavage for 7 days by RT-PCR method; format: functional, Hepacivirus hominis, subtype 1a, Hepatocyte; how it was run: as §3
Liver [18] = test: Tmax in mouse liver assessed as 2'-deoxy-2'-spirooxetane uridine triphosphate at 50 mg/kg, po; format: ADME, organism-based; details: in vivo; how it was run: as §1
Hepatocyte [19] = test: Prodrug conversion in mouse primary hepatocytes assessed as 2'-deoxy-2'-spirooxetane uridine triphosphate level per million cells at 62.5 uM after 4 hrs using radiolabelled compound by LC-MS/MS analysis; format: ADME, cell-based
How it was run: (§5)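 Study A: fresh primary hepatocyte cultures from mouse, rat, dog and human incubated with tritiated prodrug at 2 or 62.5 µM for 4 or 24 h. Triphosphate in cell lysates reported as pmol/million hepatocytes. Duplicate or single measurements.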

[20] = Prodrug conversion in dog primary hepatocytes assessed as 2'-deoxy-2'-spirooxetane uridine triphosphate level per million cells at 2 uM after 4 hrs using radiolabelled compound by LC-MS/MS analysis; format: ADME, cell-based, Canis lupus familiaris, Hepatocyte; how it was run: as §5
[21] = Drug metabolism in dog primary hepatocyte supernatant assessed as 1-[(4aR,6R,7R,7aR)-2-hydroxy-2-oxidodihydro-4H-spiro[furo[3,2-d][1,3,2]dioxaphosphinine-7,2'-oxetan]-6-yl]pyrimidine-2,4(1H,3H)-dione formation at 2 to 62.5 uM after 4 to 24 hrs using radiolabelled compound by HPLC analysis; format: ADME, cell-based, Canis lupus familiaris; details: hepatocytes
How it was run: (§6)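 Study A: primary cultured hepatocytes (mouse, rat, dog, human) incubated with 2 or 62.5 µM 5'-[3H]-labelled prodrug for 4 and 24 h. Cell lysates were analysed for triphosphate. Supernatants were protein-precipitated and profiled by HPLC with radioactivity detection. Cyclic monophosphate was also assessed by LC/MS/MS.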

[22] = Drug metabolism in dog primary hepatocytes assessed as 1-[(4aR,6R,7R,7aR)-2-hydroxy-2-oxidodihydro-4H-spiro[furo[3,2-d][1,3,2]dioxaphosphinine-7,2'-oxetan]-6-yl]pyrimidine-2,4(1H,3H)-dione formation at 2 to 62.5 uM after 4 hrs using radiolabelled compound by LC-MS/MS analysis; format: ADME, cell-based, Canis lupus familiaris, Hepatocyte; how it was run: as §6
Hepatocyte [23] = test: Prodrug conversion in human primary hepatocytes assessed as 2'-deoxy-2'-spirooxetane uridine triphosphate level per million cells at 2 uM after 4 hrs using radiolabelled compound by LC-MS/MS analysis; format: ADME, cell-based; how it was run: as §5
Hepatocyte [24] = test: Prodrug conversion in human primary hepatocytes assessed as 2'-deoxy-2'-spirooxetane uridine triphosphate level per million cells at 62.5 uM after 24 hrs using radiolabelled compound by LC-MS/MS analysis; format: ADME, cell-based; how it was run: as §5
Hepatocyte [25] = test: Drug metabolism in rat primary hepatocytes assessed as 1-[(4aR,6R,7R,7aR)-2-hydroxy-2-oxidodihydro-4H-spiro[furo[3,2-d][1,3,2]dioxaphosphinine-7,2'-oxetan]-6-yl]pyrimidine-2,4(1H,3H)-dione formation at 2 to 62.5 uM after 24 hrs using radiolabelled compound by LC-MS/MS analysis; format: ADME, cell-based
How it was run: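 Fresh primary hepatocyte cultures incubated with tritiated prodrug (5'-[3H]) at 2 and 62.5 µM for 4 and 24 h. Supernatants taken after protein precipitation and profiled by HPLC with radioactivity detection. Cell lysates profiled for metabolites by radio-LC. Cyclic monophosphate also measured by LC/MS/MS.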

Compound: CC(C)O[P@@]1(=O)OC[C@H]2O[C@@H](n3ccc(=O)[nH]c3=O)[C@@]3(CCO3)[C@@H]2O1
Drug metabolism (Hepatocyte [1]): metabolite_detected
Tmax (Liver [2]): 4 h
AUClast (Liver [3]): 126982 ng·h/g
Drug metabolism (Hepatocyte [4]): metabolite_detected
Activity (Hepatitis C virus [5]): -1.17
AUClast (Liver [6]): 719469 ng·h/g
half-life [7]: 7.3 h
Drug metabolism (Hepatocyte [8]): metabolite_notdetected
Drug metabolism (Hepatocyte [9]): metabolite_notdetected
Tlast (Liver [10]): 6 h
Drug metabolism (Hepatocyte [11]): metabolite_notdetected
Cmax [12]: 1290 ng/mL
half-life [13]: 4.4 h
Activity (Hepatitis C virus [14]): -0.45
Tmax [15]: 0.5 h
Kp [16]: 1.4
Activity (Hepatitis C virus [17]): -0.64
Tmax (Liver [18]): 2 h

Drug metabolism (Hepatocyte [19]): 0.12 pmol
Drug metabolism [20]: 0.005 pmol
Drug metabolism [21]: metabolite_detected
Drug metabolism [22]: metabolite_detected
Drug metabolism (Hepatocyte [23]): 0.023 pmol
Drug metabolism (Hepatocyte [24]): 0.38 pmol
Drug metabolism (Hepatocyte [25]): metabolite_detected
Compound: [3H]C1O[P@](=O)(OC(C)C)O[C@@H]2[C@@H]1O[C@@H](n1ccc(=O)[nH]c1=O)[C@@]21CCO1 (stereo not given in full)
